# Reference: ChEMBL document CHEMBL1132156, “Synthesis and structure-activity relationships of potential anticancer agents: alkylcarbamates of 3-(9-acridinylamino)-5-hydroxymethylaniline” (J Med Chem, 1999)
# Assays:
# HL-60 = assay: In vitro inhibition of human leukemic HL-60 cell growth in culture; type: functional, cell-based
# In short: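 HL-60 cells were seeded at 5×10^4 cells/mL in RPMI 1640 with 10% heat-inactivated FBS, penicillin and streptomycin, at 37 °C in 5% CO2. Cells were exposed for 72 h to six or seven drug concentrations, run in duplicate. Viability was read by XTT-tetrazolium microculture absorbance, and IC50 was derived from median-effect plot analysis.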
# Mus musculus [1] = assay: […] anticancer activity against B6D2F-1 mice bearing P388 leukemia measured by the average weight change(g) after day 11 at an intravenous dose of 24(mg/kg).; type: functional
# In short: (§1)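 Male B6D2F1 mice (8 weeks old, 20–25 g) were implanted iv on day 0 with P388/0 ascites cells (0.2 mL; ascites:saline 1.10), which grew in the liver. Drug was given iv via the tail vein, Q2Dx5, on days 1, 3, 5, 7 and 9. Groups had 4–5 mice. Day 1 value is mean body weight; later days are weight change.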
# Mus musculus [2] = assay: […] anticancer activity against B6D2F-1 mice bearing P388 leukemia measured by the average body weight(g) after day 1 at an intravenous dose of 12(mg/kg).
# Mus musculus [3] = assay: […] anticancer activity against B6D2F-1 mice bearing P388 leukemia measured by the average weight change(g) after day 11 at an intravenous dose of 18(mg/kg).; type: functional; in short: as §1
# Mus musculus [4] = assay: […] anticancer activity against B6D2F-1 mice bearing P388 leukemia measured by the average weight change(g) after day 11 at an intravenous dose of 12(mg/kg).; type: functional; in short: as §1
# Mus musculus [5] = assay: […] anticancer activity against B6D2F-1 mice bearing P388 leukemia measured by the average weight change(g) after day 9 at an intravenous dose of 24(mg/kg).; type: functional
# In short: (§2)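 Male B6D2F1 mice (8 weeks old, 20–25 g) were implanted iv on day 0 with P388/0 ascites cells (0.2 mL; ascites:saline = 1.10). Tumor grew in the liver. Drug was given iv via the tail vein, Q2Dx5, on days 1, 3, 5, 7 and 9. Body weight was recorded on days 1, 7, 9 and 11 and reported as the average change (g).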
# Mus musculus [6] = assay: […] anticancer activity against B6D2F-1 mice bearing P388 leukemia measured by the Average survival time(day+/-SD) at an intravenous dose of 24(mg/kg).; type: functional
# In short: (§3)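 Male B6D2F1 mice, 8 weeks old, 20–25 g. P388/0 ascites cells (0.2 mL, ascites:saline 1.10) were implanted iv on day 0, and the tumor grew in the liver. Drug was given iv by tail vein on days 1, 3, 5, 7 and 9 (Q2Dx5), with 4–5 mice per group. Survival time was scored as 8 a.m. (0.0), 1 p.m. (0.25) or 5 p.m. (0.5) deaths. %ILS was averaged against untreated controls, and toxic deaths were counted.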
# Mus musculus [7] = assay: […] anticancer activity against B6D2F-1 mice bearing P388 leukemia measured by the average weight change(g) after day 9 at an intravenous dose of 12(mg/kg).; type: functional; in short: as §2
# Mus musculus [8] = assay: […] anticancer activity against B6D2F-1 mice bearing P388 leukemia measured by the average weight change(g) after day 7 at an intravenous dose of 24(mg/kg).; type: functional; in short: as §1
# Mus musculus [9] = assay: […] anticancer activity against B6D2F-1 mice bearing P388 leukemia measured by the average body weight(g) after day 1 at an intravenous dose of 18(mg/kg).
# Mus musculus [10] = assay: […] anticancer activity against 5 B6D2F-1 mice bearing P388 leukemia measured by the toxicity death at an intravenous dose of 18(mg/kg).; type: organism-based; conditions: in vivo; in short: as §3
# Mus musculus [11] = assay: […] anticancer activity against B6D2F-1 mice bearing P388 leukemia measured by the Average survival time(day+/-SD) at an intravenous dose of 18(mg/kg).; type: functional; in short: as §3
# Mus musculus [12] = assay: […] anticancer activity against B6D2F-1 mice bearing P388 leukemia measured by the average survival time(day+/-SD) at an intravenous dose of 12(mg/kg)..; type: functional; in short: as §3
# Mus musculus [13] = assay: […] anticancer activity against B6D2F-1 mice bearing P388 leukemia measured by the average body weight(g) after day 1 at an intravenous dose of 24(mg/kg).
# Mus musculus [14] = assay: […] anticancer activity against B6D2F-1 mice bearing P388 leukemia measured by the increase in lifespan(%) at an intravenous dose of 12(mg/kg)..; type: functional; in short: as §3
# Mus musculus [15] = assay: […] anticancer activity against B6D2F-1 mice bearing P388 leukemia measured by the increase in lifespan(%) at an intravenous dose of 18(mg/kg).; type: functional; in short: as §3
# Mus musculus [16] = assay: […] anticancer activity against B6D2F-1 mice bearing P388 leukemia measured by the average weight change(g) after day 7 at an intravenous dose of 18(mg/kg).; type: functional; in short: as §1
# Mus musculus [17] = assay: […] anticancer activity against B6D2F-1 mice bearing P388 leukemia measured by the increase in lifespan(%) at an intravenous dose of 24(mg/kg).; type: functional; in short: as §3
# Mus musculus [18] = assay: […] anticancer activity against B6D2F-1 mice bearing P388 leukemia measured by the average weight change(g) after day 9 at an intravenous dose of 18(mg/kg).; type: functional; in short: as §2
# Mus musculus [19] = assay: […] anticancer activity against 5 4 B6D2F-1 mice bearing P388 leukemia measured by the toxicity death at an intravenous dose of 24(mg/kg).; type: organism-based; conditions: in vivo; in short: as §3
# Mus musculus [20] = assay: […] anticancer activity against B6D2F-1 mice bearing P388 leukemia measured by the average weight change(g) after day 7 at an intravenous dose of 12(mg/kg).; type: functional; in short: as §1
# Mus musculus [21] = assay: […] anticancer activity against 5 B6D2F-1 mice bearing P388 leukemia measured by the toxicity death at an intravenous dose of 12(mg/kg)..; type: organism-based; conditions: in vivo; in short: as §3
# Mus musculus [22] = assay: […] anticancer activity against B6D2F-1 mice bearing P388 leukemia measured by the increase in lifespan(%) at an intravenous dose of 3(mg/kg)..; type: functional; in short: as §3
# Mus musculus [23] = assay: […] anticancer activity against 5 B6D2F-1 mice bearing P388 leukemia measured by the toxicity death at an intravenous dose of 3(mg/kg)..; type: organism-based; conditions: in vivo; in short: as §3
# Mus musculus [24] = assay: […] anticancer activity against B6D2F-1 mice bearing P388 leukemia measured by the average weight change(g) after day 7 at an intravenous dose of 4(mg/kg).; type: functional; in short: as §2
# Mus musculus [25] = assay: […] anticancer activity against B6D2F-1 mice bearing P388 leukemia measured by the average body weight(g) after day 1 at an intravenous dose of 4(mg/kg).
# Mus musculus [26] = assay: […] anticancer activity against B6D2F-1 mice bearing P388 leukemia measured by the increase in lifespan(%) at an intravenous dose of 4(mg/kg).; type: functional; in short: as §3
# Mus musculus [27] = assay: […] anticancer activity against B6D2F-1 mice bearing P388 leukemia measured by the average body weight(g) after day 1 at an intravenous dose of 3(mg/kg).
# Mus musculus [28] = assay: […] anticancer activity against 5 B6D2F-1 mice bearing P388 leukemia measured by the toxicity death at an intravenous dose of 4(mg/kg).; type: organism-based; conditions: in vivo; in short: as §3
# Mus musculus [29] = assay: […] anticancer activity against B6D2F-1 mice bearing P388 leukemia measured by the Average survival time(day+/-SD) at an intravenous dose of 4(mg/kg).; type: functional; in short: as §3
# Mus musculus [30] = assay: […] anticancer activity against B6D2F-1 mice bearing P388 leukemia measured by the average weight change(g) after day 9 at an intravenous dose of 4(mg/kg).; type: functional; in short: as §2
# Mus musculus [31] = assay: […] anticancer activity against B6D2F-1 mice bearing P388 leukemia measured by the average weight change(g) after day 7 at an intravenous dose of 3(mg/kg).; type: functional; in short: as §2
# Mus musculus [32] = assay: […] anticancer activity against B6D2F-1 mice bearing P388 leukemia measured by the average survival time(day+/-SD) at an intravenous dose of 3(mg/kg)..; type: functional; in short: as §3
# Mus musculus [33] = assay: […] anticancer activity against B6D2F-1 mice bearing P388 leukemia measured by the average weight change(g) after day 11 at an intravenous dose of 3(mg/kg).; type: functional; in short: as §1
# Mus musculus [34] = assay: […] anticancer activity against B6D2F-1 mice bearing P388 leukemia measured by the average weight change(g) after day 11 at an intravenous dose of 4(mg/kg).; type: functional; in short: as §1
smiles,measurement,setting,value
O=C(Nc1cc(CO)cc(Nc2c3ccccc3nc3ccccc23)c1)OCc1ccccc1,IC50,HL-60,29 nM
CC(C)COC(=O)Nc1cc(CO)cc(Nc2c3ccccc3nc3ccccc23)c1,IC50,HL-60,9 nM
Nc1cc(CO)cc(Nc2c3ccccc3nc3c(F)cccc23)c1,IC50,HL-60,150 nM
COC(=O)Nc1cc(CO)cc(Nc2c3ccccc3nc3ccccc23)c1,IC50,HL-60,8.5 nM
Nc1cc(CO)cc(Nc2c3ccccc3nc3c(Cl)cccc23)c1,IC50,HL-60,370 nM
CCOC(=O)Nc1cc(CO)cc(Nc2c3ccccc3nc3c(F)cccc23)c1,IC50,HL-60,31 nM
Nc1cc(CO)cc(Nc2c3ccccc3nc3c([N+](=O)[O-])cccc23)c1,IC50,HL-60,14000 nM
CCOC(=O)Nc1cc(CO)cc(Nc2c3ccccc3nc3c(OC)cccc23)c1,IC50,HL-60,10 nM
Nc1cc(CO)cc(Nc2c3ccccc3nc3c(Br)cccc23)c1,IC50,HL-60,1500 nM
CCOC(=O)Nc1cc(CO)cc(Nc2c3ccccc3nc3c(Br)cccc23)c1,IC50,HL-60,130 nM
CCOC(=O)Nc1cc(CO)cc(Nc2c3ccccc3nc3c(C(=O)NCCN(C)C)cccc23)c1,IC50,HL-60,5.7 nM
Cc1cccc2c(Nc3cc(N)cc(CO)c3)c3cccc(C(=O)NCCN(C)C)c3nc12,IC50,HL-60,7.4 nM
CC(C)(C)OC(=O)Nc1cc(CO)cc(Nc2c3ccccc3nc3ccccc23)c1,Average weight change,Mus musculus [1],-1.8 g
same,Body weight,Mus musculus [2],23.1 g
same,Average weight change,Mus musculus [3],-1.6 g
same,Average weight change,Mus musculus [4],0.3 g
same,Average weight change,Mus musculus [5],-1.4 g
same,Average survival,Mus musculus [6],21 days
same,Average weight change,Mus musculus [7],-0.7 g
same,Average weight change,Mus musculus [8],-1.4 g
same,Body weight,Mus musculus [9],23.9 g
same,Toxicity related death,Mus musculus [10],0
same,Average survival,Mus musculus [11],22.1 days
same,IC50,HL-60,24 nM
same,Average survival,Mus musculus [12],18 days
same,Body weight,Mus musculus [13],22.3 g
same,Increase in life-span,Mus musculus [14],181%
same,Increase in life-span,Mus musculus [15],245%
same,Average weight change,Mus musculus [16],-1.3 g
same,Increase in life-span,Mus musculus [17],228%
same,Average weight change,Mus musculus [18],-1.2 g
same,Toxicity related death,Mus musculus [19],2
same,Average weight change,Mus musculus [20],-0.1 g
same,Toxicity related death,Mus musculus [21],0
CNC(=O)c1cccc2c(Nc3cc(N)cc(CO)c3)c3ccccc3nc12,IC50,HL-60,290 nM
CNC(=O)c1cccc2c(Nc3cc(N)cc(CO)c3)c3cccc(OC)c3nc12,IC50,HL-60,120 nM
CNC(=O)c1cccc2c(Nc3cc(N)cc(CO)c3)c3cccc(C)c3nc12,IC50,HL-60,93 nM
COc1cccc2c(Nc3cc(N)cc(CO)c3)c3cccc(C(=O)NCCN(C)C)c3nc12,IC50,HL-60,38 nM
COc1cccc2c(Nc3cc(N)cc(CO)c3)c3ccccc3nc12,IC50,HL-60,11 nM
CCOC(=O)Nc1cc(CO)cc(Nc2c3cccc(OC)c3nc3c(C(=O)NC)cccc23)c1,IC50,HL-60,32 nM
CCOC(=O)Nc1cc(CO)cc(Nc2c3ccccc3nc3c(C(=O)NC)cccc23)c1,IC50,HL-60,88 nM
CCOC(=O)Nc1cc(CO)cc(Nc2c3ccccc3nc3c(Cl)cccc23)c1,IC50,HL-60,67 nM
CN(C)CCNC(=O)c1cccc2c(Nc3cc(N)cc(CO)c3)c3ccccc3nc12,IC50,HL-60,130 nM
CCOC(=O)Nc1cc(CO)cc(Nc2c3cccc(OC)c3nc3c(C(=O)NCCN(C)C)cccc23)c1,IC50,HL-60,9.7 nM
O=C(Nc1cc(CO)cc(Nc2c3ccccc3nc3ccccc23)c1)Oc1ccccc1,IC50,HL-60,161 nM
CCOC(=O)Nc1cc(CO)cc(Nc2c3ccccc3nc3c([N+](=O)[O-])cccc23)c1,IC50,HL-60,3800 nM
Cc1cccc2c(Nc3cc(N)cc(CO)c3)c3ccccc3nc12,IC50,HL-60,7.6 nM
CCCOC(=O)Nc1cc(CO)cc(Nc2c3ccccc3nc3ccccc23)c1,IC50,HL-60,8 nM
CCOC(=O)Nc1cc(CO)cc(Nc2c3ccccc3nc3c(C)cccc23)c1,IC50,HL-60,4.7 nM
CCOC(=O)Nc1cc(CO)cc(Nc2c3cccc(C)c3nc3c(C(=O)NC)cccc23)c1,IC50,HL-60,11 nM
COc1cccc2c1C(=O)c1c(O)c3c(c(O)c1C2=O)C[C@@](O)(C(=O)CO)C[C@@H]3O[C@H]1C[C@H](N)[C@H](O)[C@H](C)O1 [DOXORUBICIN],Increase in life-span,Mus musculus [22],122%
same,Toxicity related death,Mus musculus [23],0
same,Average weight change,Mus musculus [24],-1.4 g
same,Body weight,Mus musculus [25],23.6 g
same,Increase in life-span,Mus musculus [26],328%
same,Body weight,Mus musculus [27],23 g
same,Toxicity related death,Mus musculus [28],0
same,Average survival,Mus musculus [29],27.4 days
same,Average weight change,Mus musculus [30],-1.6 g
same,Average weight change,Mus musculus [31],-0.4 g
same,Average survival,Mus musculus [32],14.2 days
same,Average weight change,Mus musculus [33],-3.6 g
same,Average weight change,Mus musculus [34],-3.2 g
